The subject of data set [1] is Aedes aegypti. The data set can be described thus: Insecticidal activity against third-instar larvae of Aedes aegypti assessed as mortality at 140 ppm after 24 to 48 hrs. It is filed as functional, organism-based. Put shortly: (§1)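 Diagnostic screen with third-instar larvae. Five larvae per pot, four replicates per concentration. Compounds tested at 300, 270, 180, 140, 70, 60, 45 and 25 ppm. Control pots held 1% DMSO only. Mortality was scored at 24 and 48 h. Larvae that could not reach the water surface when touched were counted as dead.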

Another data set has as its target Acetylcholinesterase (Homo sapiens, UniProt P22303). The data set can be described thus: Inhibition of AChE (unknown origin) by Ellman colorimetric method.
Data set [2] deals with Aedes aegypti. The data set can be described thus: Insecticidal activity against third-instar larvae of Aedes aegypti assessed as mortality at 45 ppm after 24 to 48 hrs. Format: functional, organism-based. Put shortly:
as §1

A short description of data set [3]: Dissociation constant, pKa of the compound. Format: physicochemical.
In data set [4] the test system is Aedes aegypti. The data set can be described thus: Insecticidal activity against third-instar larvae of Aedes aegypti assessed as mortality at 70 ppm after 24 to 48 hrs. It is filed as functional, organism-based. Put shortly:
as §1

Data set [5] relates to Aedes aegypti. The data set can be described thus: Insecticidal activity against third-instar larvae of Aedes aegypti assessed as mortality at 180 ppm after 24 to 48 hrs. Format: functional, organism-based. Put shortly: as §1
For data set [6], the system named is Aedes aegypti. The data set can be described thus: Insecticidal activity against third-instar larvae of Aedes aegypti assessed as mortality at 25 ppm after 24 to 48 hrs. It is filed as functional, organism-based. The procedure, abridged: as §1
Data set [7] concerns Aedes aegypti. The data set can be described thus: Insecticidal activity against third-instar larvae of Aedes aegypti assessed as mortality at 270 ppm after 24 to 48 hrs. It is filed as functional, organism-based. The procedure, abridged: as §1
Data set [8] relates to Aedes aegypti. The data set can be described thus: Insecticidal activity against third-instar larvae of Aedes aegypti assessed as mortality at 300 ppm after 24 to 48 hrs. It is filed as functional, organism-based. Put shortly:
as §1

The test system of data set [9] is Aedes aegypti. The data set can be described thus: Insecticidal activity against third-instar larvae of Aedes aegypti assessed as mortality after 48 hrs. Format: functional. The procedure, abridged:
(§2)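 In a second bioassay, third-instar larvae were exposed to 150, 130, 100, 85 and 55 ppm, with a 1% DMSO control. Five larvae per pot, four replicates. Death was scored as failure to reach the water surface when touched, at 24 h or 48 h. LC50 and LC99 with confidence intervals came from probit analysis.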

For data set [10], the system named is Aedes aegypti. The data set can be described thus: Insecticidal activity against third-instar larvae of Aedes aegypti assessed as mortality after 24 hrs. It is filed as functional. Put shortly: as §2
For data set [11], the system named is Aedes aegypti. The data set can be described thus: Insecticidal activity against third-instar larvae of Aedes aegypti assessed as mortality at 60 ppm after 24 to 48 hrs. It is filed as functional, organism-based. Put shortly: as §1
Data set [12] concerns Aedes aegypti. The data set can be described thus: Insecticidal activity against third-instar larvae of Aedes aegypti assessed as mortality. Format: functional. The procedure, abridged:
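Third-instar larvae exposed in a diagnostic screen to 1000, 300, 270, 180, 140, 70, 60, 45 and 25 ppm. Five larvae per pot, four replicates per concentration, 1% DMSO-only control. Mortality scored at 24 and 48 h; larvae unable to reach the water surface when touched were counted dead.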

Values after ≈ are worked out from the molar mass of the structure shown. Active and inactive are the calls of the source. The calls are words filed in the database; no cut-off is given here.

As usually defined, the IC50 is the point on the concentration scale where inhibition reaches its midpoint. Low readings indicate greater potency, high ones weaker potency. The pKa is the pH at which an ionisable group is half protonated. The LC50 is the concentration that kills 50% of the test population.

Sequence of Acetylcholinesterase (P22303 whole entry): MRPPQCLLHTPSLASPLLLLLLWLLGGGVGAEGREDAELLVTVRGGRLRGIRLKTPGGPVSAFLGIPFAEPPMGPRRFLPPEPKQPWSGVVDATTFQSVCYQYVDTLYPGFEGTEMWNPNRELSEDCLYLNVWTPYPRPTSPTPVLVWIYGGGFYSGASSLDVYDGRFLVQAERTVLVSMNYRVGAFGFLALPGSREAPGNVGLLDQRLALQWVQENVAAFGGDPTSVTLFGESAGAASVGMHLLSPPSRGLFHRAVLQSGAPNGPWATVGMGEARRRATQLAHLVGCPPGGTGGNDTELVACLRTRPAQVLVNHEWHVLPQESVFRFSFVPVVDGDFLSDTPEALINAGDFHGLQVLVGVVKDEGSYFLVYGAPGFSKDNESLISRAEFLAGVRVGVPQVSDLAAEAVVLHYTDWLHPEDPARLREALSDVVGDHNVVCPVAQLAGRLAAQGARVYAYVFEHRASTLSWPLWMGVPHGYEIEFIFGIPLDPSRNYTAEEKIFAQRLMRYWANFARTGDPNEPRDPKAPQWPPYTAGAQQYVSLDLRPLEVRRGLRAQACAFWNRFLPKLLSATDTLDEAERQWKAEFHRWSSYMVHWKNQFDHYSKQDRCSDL

Regarding `N#CC(c1ccc2c(c1)OCO2)N1CCCCC1` (racemic), the result in the data set on Aedes aegypti [1], with Aedes aegypti [2], in the data set on Aedes aegypti [4], in the data set with Aedes aegypti [5], in the data set with Aedes aegypti [6] and in the data set with Aedes aegypti [7] was Active. This molecule also registered a 50% inhibitory concentration (IC50) at Acetylcholinesterase of 61.4 µM. Also, the pKa in [3] amounted to 4.

Regarding `COc1cc(C(C#N)N2CCOCC2)cc(OC)c1OC` (racemic), the midpoint of inhibition on Acetylcholinesterase, the IC50, lay at 389 µM. This molecule also came in with a pKa in [3] of 2.1.

Take `COc1ccc(C(C#N)N2CCN(C)CC2)cc1O` (racemic): it took 350 µM to reach half-maximal inhibition at Acetylcholinesterase (IC50). The molecule also had a pKa in [3] of 7.7.

Regarding `COc1ccc(C(C#N)N2CCCCC2)cc1OC` (racemic), the IC50 against Acetylcholinesterase stood at 45 µM. Besides, the pKa in data set [3] came to 4. The outcome with Aedes aegypti [8] and in the data set on Aedes aegypti [5] was Active. The LC99 in the data set with Aedes aegypti [9] was 155.57 ppm; in the data set on Aedes aegypti [10], 147.54 ppm. Moreover, the LC50 worked out at 87.5 mg/L (≈ 336 µM) in the data set on Aedes aegypti [9] (Aedes aegypti, 48 h) and 88.1 mg/L (≈ 338 µM) in the data set on Aedes aegypti [10] (Aedes aegypti, 24 h).

As for `N#CC(c1ccc2c(c1)OCO2)N1CCOCC1` (racemic), in the data set with Aedes aegypti [1], the result was Active. In addition, at Acetylcholinesterase, the IC50 was 58 µM. In data set [3], the pKa is 2.2.

Take `COc1ccc(C(C#N)N2CCCC2)cc1OC` (racemic): the result in the data set with Aedes aegypti [1], in the data set on Aedes aegypti [11], in the data set with Aedes aegypti [5] and with Aedes aegypti [6] was Active. On Acetylcholinesterase, this molecule yielded an IC50 of 42 µM. In data set [3], this molecule yielded a pKa of 4.3.

On Acetylcholinesterase, `COc1ccc(C(C#N)N2CCCCC2)cc1O` (racemic) yielded an IC50 of 478 µM. In addition, in [3], the pKa was 4.

With `COP(=S)(OC)Oc1ccc(Sc2ccc(OP(=S)(OC)OC)cc2)cc1` [TEMEFOS], the LC50 in the data set with Aedes aegypti [12] was 0.006 mg/L (≈ 0.0129 µM).

The molecule `CCOP(=S)(OCC)Oc1cc(C)nc(C(C)C)n1` [DIMPYLATE] returned an IC50 on Acetylcholinesterase of 1.9 µM.

With `N#CC(c1ccc(O)cc1)N1CCCC1` (racemic), in [3], the pKa was 4.5.

Turning to `COc1cc(C(C#N)N2CCCCC2)ccc1O` (racemic), inhibition at Acetylcholinesterase was half-maximal at 448 µM (IC50). The molecule also showed a pKa in data set [3] of 4.1.

Molecule `COc1cc(C(C#N)N2CCOCC2)ccc1O` (racemic) registered an IC50 on Acetylcholinesterase of 409 µM. This molecule yielded a pKa in [3] of 2.3.

On Acetylcholinesterase, `COc1ccc(C(C#N)N2CCCC2)cc1O` (racemic) had an IC50 of 394 µM. The pKa in data set [3] was 4.3.

`COc1ccc(C(C#N)N2CCN(C)CC2)cc1OC` (racemic) came in with an IC50 on Acetylcholinesterase of 379 µM. The pKa in data set [3] turned out to be 7.6.

`COc1cc(C(C#N)N2CCCC2)ccc1O` (racemic) registered an IC50 against Acetylcholinesterase of 358 µM. The molecule further registered a pKa in data set [3] of 4.4.

As for `CN1CCN(C(C#N)c2ccc3c(c2)OCO3)CC1` (racemic), on Acetylcholinesterase, the IC50 is 275 µM. Moreover, the pKa in [3] amounted to 7.6.

As to `N#CC(c1ccc2c(c1)OCO2)N1CCCC1` (racemic), the outcome with Aedes aegypti [1], with Aedes aegypti [5] and in the data set with Aedes aegypti [7] was Active. The molecule further showed a half-inhibitory concentration (IC50) on Acetylcholinesterase of 51 µM. In data set [3], this molecule had a pKa of 4.3.

Take `COc1cc(C(C#N)N2CCN(C)CC2)cc(OC)c1OC` (racemic): the IC50 at Acetylcholinesterase came to 406 µM. Also, the pKa in [3] was 7.6.

`COc1cc(C(C#N)N2CCN(C)CC2)ccc1O` (racemic) showed an IC50 against Acetylcholinesterase of 340 µM. The molecule also showed a pKa in [3] of 7.7.

On to `N#CC(c1ccc(O)cc1)N1CCCCC1` (racemic), for which inhibition against Acetylcholinesterase was half-maximal at 93 µM (IC50). This molecule also registered a pKa in [3] of 4.2.

For the molecule `COc1cc(C(C#N)N2CCCCC2)cc(OC)c1OC` (racemic), inhibition against Acetylcholinesterase was half-maximal at 381 µM (IC50). The molecule also showed a pKa in data set [3] of 3.9.

In the case of `COc1ccc(C(C#N)N2CCOCC2)cc1O` (racemic), the concentration for half-maximal inhibition (IC50) against Acetylcholinesterase was found to be 363 µM. The pKa in data set [3] turned out to be 2.2.

In the case of `CN1CCN(C(C#N)c2ccc(O)cc2)CC1` (racemic), the pKa in data set [3] is 7.7.

As to `N#CC(c1ccc(O)cc1)N1CCOCC1` (racemic), the pKa in [3] worked out at 2.4.

On to `COc1ccc(C(C#N)N2CCOCC2)cc1OC` (racemic), for which the result in the data set on Aedes aegypti [1] was Active. In addition, the IC50 against Acetylcholinesterase worked out at 54 µM. The molecule further yielded a pKa in data set [3] of 2.2.

With `COc1cc(C(C#N)N2CCCC2)cc(OC)c1OC` (racemic), on Acetylcholinesterase, inhibition was half-maximal at 321 µM (IC50). The same molecule gave a pKa in data set [3] of 4.2.

The record behind these values is ChEMBL document CHEMBL3232744, “Design, synthesis, acetylcholinesterase inhibition and larvicidal activity of girgensohnine analogs on Aedes aegypti, vector of dengue fever” (Eur J Med Chem, 2014).
